Measurements reported in ChEMBL document CHEMBL1155459, “On-bead screening of a combinatorial fumaric acid derived peptide library yields antiplasmodial cysteine protease inhibitors with unusual peptide sequences” (J Med Chem, 2009).
Calls of active or inactive are those of the source. The rule behind the calls is not given here. Square brackets hold non-standard residues; d marks the D form. Peptide text beside a SMILES is read from it. * marks the point of attachment. Fumaroyl(AlaGlyPheOH) = C[C@H](NC(=O)/C=C/C(=O)*)C(=O)NCC(=O)N[C@@H](Cc1ccccc1)C(=O)O; Chg = N[C@H](C(=O)O)C1CCCCC1; Dap = NC[C@H](N)C(=O)O

Key:
[1] = Inhibition of Plasmodium falciparum falcipain-2 after 12 hrs by fluorescence spectroscopy-based on-bead assay; design: concentration or dose not given beside the values; conditions: concentration not given here
In short: (§1)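 Library members on resin (PEGA, theoretical loading 0.40 mmol/g; added as DMSO suspension, 0.64 mM final inhibitor) preincubated with enzyme 12 h, then Cbz-Phe-Arg-AMC 40 μM added; AMC release followed by fluorescence (ex 380/em 460 nm). Kinetics compared with inhibitor-free amino-PEGA resin.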

[2] = test system: Plasmodium falciparum; test: Inhibition of Plasmodium falciparum recombinant falcipain-2 expressed in Escherichia coli at 100 uM after 20 min by spectrofluorometry
In short: (§2)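 Single-point screen at 100 μM inhibitor (final). Recombinant enzyme in 50 mM acetate pH 5.5, 5 mM EDTA, 200 mM NaCl, 5 mM DTT, 10% DMSO final; Cbz-Phe-Arg-AMC 40 μM (or Cbz-Leu-Arg-AMC 25 μM) hydrolysis followed by fluorescence (ex 380/em 460 nm). % inhibition = 100(1 − vi/vc) from progress-curve slopes vs DMSO control; at least two independent assays.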

[3] = target: Rhodesain (Trypanosoma brucei rhodesiense) (UniProt Q95PM0); test: Inhibition of Trypanosoma brucei rhodesiense rhodesain after 12 hrs by fluorescence spectroscopy-based on-bead assay; design: concentration or dose not given beside the values; conditions: concentration not given here; in short: as §1
Chain of Rhodesain (Trypanosoma brucei rhodesiense) (Q95PM0 1-450): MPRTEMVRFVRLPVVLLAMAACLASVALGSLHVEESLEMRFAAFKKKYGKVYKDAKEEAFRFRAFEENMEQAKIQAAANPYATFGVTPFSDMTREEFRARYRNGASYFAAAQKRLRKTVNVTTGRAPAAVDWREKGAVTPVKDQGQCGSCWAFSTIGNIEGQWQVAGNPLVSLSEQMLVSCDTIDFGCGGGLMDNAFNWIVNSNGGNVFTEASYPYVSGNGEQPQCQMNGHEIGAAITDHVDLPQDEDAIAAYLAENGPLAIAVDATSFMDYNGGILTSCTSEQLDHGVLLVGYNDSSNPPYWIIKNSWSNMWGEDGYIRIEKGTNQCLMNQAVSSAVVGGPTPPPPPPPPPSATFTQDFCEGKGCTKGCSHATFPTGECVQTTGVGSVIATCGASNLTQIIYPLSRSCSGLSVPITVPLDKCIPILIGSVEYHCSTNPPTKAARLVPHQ

[4] = target: Rhodesain (Trypanosoma brucei rhodesiense) (UniProt Q95PM0); test: Inhibition of Trypanosoma brucei rhodesiense recombinant rhodesain at 100 uM; in short: as §2
[5] = target: T1, Cathepsin B (Homo sapiens, UniProt P07858); test: Inhibition of human liver cathepsin B at 100 uM
[6] = target: Procathepsin L (Bos taurus, UniProt P25975); test: Inhibition of bovine spleen cathepsin L
Chain of Procathepsin L (P25975 whole entry): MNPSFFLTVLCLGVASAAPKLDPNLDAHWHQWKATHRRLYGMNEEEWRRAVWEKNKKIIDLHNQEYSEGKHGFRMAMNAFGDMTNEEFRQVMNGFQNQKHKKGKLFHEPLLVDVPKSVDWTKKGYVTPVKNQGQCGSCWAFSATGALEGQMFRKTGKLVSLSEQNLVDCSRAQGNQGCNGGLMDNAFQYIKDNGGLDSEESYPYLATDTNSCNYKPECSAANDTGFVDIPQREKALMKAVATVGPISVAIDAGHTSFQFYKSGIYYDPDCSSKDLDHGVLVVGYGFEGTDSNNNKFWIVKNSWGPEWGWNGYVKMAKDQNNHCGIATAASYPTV
In short: (§3)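 Cathepsin L (bovine spleen) or B (human liver) hydrolysis of Cbz-Phe-Arg-AMC (40 μM) followed by fluorescence for 5-10 min without preincubation at 0.1-80 μM inhibitor, 10% DMSO final.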

[7] = target: Rhodesain (Trypanosoma brucei rhodesiense, UniProt Q95PM0); test: Inhibition of Trypanosoma brucei rhodesiense recombinant rhodesain
Chain of Rhodesain (Q95PM0 whole entry): as the sequence (Q95PM0 1-450) above

[8] = test system: Trypanosoma brucei brucei; test: Antitrypanosomal activity against Trypanosoma brucei brucei; format: functional, organism-based
[9] = Inhibition of Plasmodium falciparum recombinant falcipain-2 expressed in Escherichia coli after 20 min using Cbz-Phe-Arg-AMC as substrate by spectrofluorometry; conditions: in the assay text read “over 5-10 min” for “after 20 min”
In short: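 Continuous assay without preincubation. Recombinant falcipain-2 in 50 mM acetate pH 5.5, 5 mM EDTA, 200 mM NaCl, 5 mM DTT, 10% DMSO final; Cbz-Phe-Arg-AMC (40 μM, Km 21.5 μM) or Cbz-Leu-Arg-AMC (25 μM, Km 8.4 μM). Fluorescence monitored 5-10 min at 0.1-80 μM inhibitor. Ki from Dixon plot, corrected to zero substrate; at least two independent assays.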

[10] = test system: Plasmodium falciparum; test: Antiplasmodial activity against Plasmodium falciparum FCBR by fluorometric method; format: functional, organism-based, FCBR/Columbia
[11] = target: T1, Cathepsin B; test: Inhibition of human liver cathepsin B; in short: as §3
[12] = Plasmodium falciparum, FCBR/Columbia, read-out: IC50

CC(=O)NC[C@H](NC(=O)/C=C/C(=O)NCC(=O)NCC(=O)N[C@@H](Cc1ccccc1)C(=O)O)C(=O)N[C@@H](CC(C)C)C(=O)N[C@@H](C)C(=O)N[C@H](C(N)=O)C(C)C (HELM PEPTIDE1{[O=C(/C=C/C(=O)[*:2])NCC(=O)NCC(=O)N[C@@H](Cc1ccccc1)C(=O)O].[O=C([C@H](CN[*:3])N[*:1])[*:2]].L.A.V.[am]}|PEPTIDE2{[ac]}$PEPTIDE1,PEPTIDE2,2:R3-1:R2$$$V2.0)
inhibition [1]: 32% | inhibition [2]: 18% | inhibition [3]: 32% | inhibition [4]: 30% | inhibition [5]: inactive | Ki [6]: 20.8 µM

CC(C)C[C@H](NC(=O)[C@H](Cc1ccccc1)NC(=O)[C@H](CC(N)=O)NC(=O)/C=C/C(=O)NCC(=O)NCC(=O)N[C@@H](Cc1ccccc1)C(=O)O)C(=O)N[C@H](C(N)=O)C(C)C (HELM PEPTIDE1{[O=C(/C=C/C(=O)[*:2])NCC(=O)NCC(=O)N[C@@H](Cc1ccccc1)C(=O)O].N.F.L.V.[am]}$$$$V2.0)
inhibition [1]: 70% | inhibition [2]: 49% | inhibition [3]: 61% | inhibition [4]: 6% | inhibition [5]: 24%

CC(C)C[C@H](NC(=O)[C@H](C)NC(=O)/C=C/C(=O)NCC(=O)NCC(=O)N[C@@H](Cc1ccccc1)C(=O)O)C(=O)N[C@@H](CC(C)C)C(=O)N[C@H](C(N)=O)C(C)C (HELM PEPTIDE1{[O=C(/C=C/C(=O)[*:2])NCC(=O)NCC(=O)N[C@@H](Cc1ccccc1)C(=O)O].A.L.L.V.[am]}$$$$V2.0)
inhibition [1]: 55% | inhibition [2]: 73% | inhibition [3]: 65% | inhibition [4]: 99% | Ki [7]: 1 µM | inhibition [5]: 38% | Ki [6]: 30.7 µM

NCCCC(N)(C(=O)O)C(F)F (configuration not stated) [EFLORNITHINE]
inhibition [4]: 31% | IC50 ([8]; Trypanosoma brucei, read-out: IC50): 30.7 µM

CC(C)[C@H](NC(=O)[C@H](C)NC(=O)[C@@H](NC(=O)[C@H](CC(N)=O)NC(=O)/C=C/C(=O)NCC(=O)NCC(=O)N[C@@H](Cc1ccccc1)C(=O)O)C1CCCCC1)C(N)=O (HELM PEPTIDE1{[O=C(/C=C/C(=O)[*:2])NCC(=O)NCC(=O)N[C@@H](Cc1ccccc1)C(=O)O].N.[O=C([C@@H](N[*:1])C1CCCCC1)[*:2]].A.V.[am]}$$$$V2.0)
inhibition [1]: 73% | inhibition [2]: 79% | Ki [9]: 12.2 µM | IC50 [10, 12]: 75 µM | inhibition [3]: 26% | inhibition [4]: 98% | Ki [7]: 0.4 µM | inhibition [5]: 78% | Ki [11]: 22.2 µM

CC(C)C[C@H](NC(=O)[C@H](CCC(N)=O)NC(=O)/C=C/C(=O)N[C@@H](C)C(=O)NCC(=O)N[C@@H](Cc1ccccc1)C(=O)O)C(=O)N[C@H](C(=O)N[C@H](C(N)=O)C(C)C)C(C)C (HELM PEPTIDE1{[C[C@H](NC(=O)/C=C/C(=O)[*:2])C(=O)NCC(=O)N[C@@H](Cc1ccccc1)C(=O)O].Q.L.V.V.[am]}$$$$V2.0)
inhibition [1]: 48% | inhibition [2]: 45% | inhibition [3]: 64% | inhibition [4]: 37% | inhibition [5]: 23%

Cc1ccc(C(=O)Nc2ccc(S(=O)(=O)O)c3cc(S(=O)(=O)O)cc(S(=O)(=O)O)c23)cc1NC(=O)c1cccc(NC(=O)Nc2cccc(C(=O)Nc3cc(C(=O)Nc4ccc(S(=O)(=O)O)c5cc(S(=O)(=O)O)cc(S(=O)(=O)O)c45)ccc3C)c2)c1
inhibition [4]: 32%

CC(C)C[C@H](NC(=O)[C@@H](NC(=O)[C@H](CC(N)=O)NC(=O)/C=C/C(=O)NCC(=O)NCC(=O)N[C@@H](Cc1ccccc1)C(=O)O)c1ccccc1)C(=O)N[C@H](C(N)=O)C(C)C (HELM PEPTIDE1{[O=C(/C=C/C(=O)[*:2])NCC(=O)NCC(=O)N[C@@H](Cc1ccccc1)C(=O)O].N.[Phg].L.V.[am]}$$$$V2.0)
inhibition [1]: 51% | inhibition [2]: 76% | Ki [9]: 21.3 µM | IC50 [10]: Not Active | inhibition [3]: 50% | inhibition [4]: 26% | inhibition [5]: 13%

CC(C)C[C@H](NC(=O)[C@H](CC(N)=O)NC(=O)/C=C/C(=O)NCC(=O)NCC(=O)N[C@@H](Cc1ccccc1)C(=O)O)C(=O)N[C@@H](CC(C)C)C(=O)N[C@H](C(N)=O)C(C)C (HELM PEPTIDE1{[O=C(/C=C/C(=O)[*:2])NCC(=O)NCC(=O)N[C@@H](Cc1ccccc1)C(=O)O].N.L.L.V.[am]}$$$$V2.0)
inhibition [1]: 70% | inhibition [2]: 92% | Ki [9]: 10.1 µM | IC50 [10, 12]: 74 µM | inhibition [3]: 71% | inhibition [4]: 63% | Ki [7]: 2.7 µM | inhibition [5]: 21%

CC(C)[C@H](NC(=O)[C@@H](NC(=O)[C@@H](NC(=O)[C@H](CCC(N)=O)NC(=O)/C=C/C(=O)NCC(=O)NCC(=O)N[C@@H](Cc1ccccc1)C(=O)O)C1CCCCC1)C(C)C)C(N)=O (HELM PEPTIDE1{[O=C(/C=C/C(=O)[*:2])NCC(=O)NCC(=O)N[C@@H](Cc1ccccc1)C(=O)O].Q.[O=C([C@@H](N[*:1])C1CCCCC1)[*:2]].V.V.[am]}$$$$V2.0)
inhibition [1]: 51% | inhibition [2]: 83% | Ki [9]: 1.5 µM | IC50 [10, 12]: 27 µM | inhibition [3]: 53% | inhibition [4]: 99% | Ki [7]: 0.08 µM | IC50 [8]: Not Active | inhibition [5]: 81%

CC(C)C[C@H](NC(=O)[C@H](Cc1ccccc1)NC(=O)/C=C/C(=O)NCC(=O)NCC(=O)N[C@@H](Cc1ccccc1)C(=O)O)C(=O)N[C@@H](CC(C)C)C(=O)N[C@H](C(N)=O)C(C)C (HELM PEPTIDE1{[O=C(/C=C/C(=O)[*:2])NCC(=O)NCC(=O)N[C@@H](Cc1ccccc1)C(=O)O].F.L.L.V.[am]}$$$$V2.0)
inhibition [1]: 69% | inhibition [2]: 100% | Ki [9]: 0.8 µM | IC50 [10]: Not Active | inhibition [3]: 69% | inhibition [4]: 68% | Ki [7]: 0.2 µM | inhibition [5]: 73% | Ki [11]: 22.9 µM | Ki [6]: 34.8 µM

CC(C)C[C@H](NC(=O)[C@H](CC(N)=O)NC(=O)/C=C/C(=O)NCC(=O)NCC(=O)N[C@@H](Cc1ccccc1)C(=O)O)C(=O)N[C@@H](C)C(=O)N[C@H](C(N)=O)C(C)C (HELM PEPTIDE1{[O=C(/C=C/C(=O)[*:2])NCC(=O)NCC(=O)N[C@@H](Cc1ccccc1)C(=O)O].N.L.A.V.[am]}$$$$V2.0)
inhibition [1]: 41% | inhibition [2]: 33% | Ki [9]: 67.5 µM | inhibition [3]: 24% | inhibition [4]: 8% | inhibition [5]: 17%

CC(C)C[C@H](NC(=O)[C@H](Cc1ccccc1)NC(=O)/C=C/C(=O)N[C@@H](C)C(=O)NCC(=O)N[C@@H](Cc1ccccc1)C(=O)O)C(=O)N[C@@H](C)C(=O)N[C@H](C(N)=O)C(C)C (HELM PEPTIDE1{[C[C@H](NC(=O)/C=C/C(=O)[*:2])C(=O)NCC(=O)N[C@@H](Cc1ccccc1)C(=O)O].F.L.A.V.[am]}$$$$V2.0)
inhibition [1]: 45% | inhibition [3]: 49%

CC(=O)NC[C@H](NC(=O)/C=C/C(=O)N[C@@H](C)C(=O)NCC(=O)N[C@@H](Cc1ccccc1)C(=O)O)C(=O)N[C@H](C(=O)N[C@@H](C)C(=O)N[C@H](C(N)=O)C(C)C)C1CCCCC1 ({Fumaroyl(AlaGlyPheOH)}-[Dap](Ac)[Chg]AV-NH2)
inhibition [1]: 35% | inhibition [3]: 29%

CC(C)C[C@H](NC(=O)[C@H](C)NC(=O)/C=C/C(=O)NCC(=O)NCC(=O)N[C@@H](Cc1ccccc1)C(=O)O)C(=O)N[C@@H](C)C(=O)N[C@H](C(N)=O)C(C)C (HELM PEPTIDE1{[O=C(/C=C/C(=O)[*:2])NCC(=O)NCC(=O)N[C@@H](Cc1ccccc1)C(=O)O].A.L.A.V.[am]}$$$$V2.0)
inhibition [1]: 57% | inhibition [3]: 40%

CC(C)[C@H](NC(=O)[C@H](C)NC(=O)[C@@H](NC(=O)[C@H](Cc1ccccc1)NC(=O)/C=C/C(=O)NCC(=O)NCC(=O)N[C@@H](Cc1ccccc1)C(=O)O)C1CCCCC1)C(N)=O (HELM PEPTIDE1{[O=C(/C=C/C(=O)[*:2])NCC(=O)NCC(=O)N[C@@H](Cc1ccccc1)C(=O)O].F.[O=C([C@@H](N[*:1])C1CCCCC1)[*:2]].A.V.[am]}$$$$V2.0)
inhibition [1]: 65% | inhibition [3]: 48%

CC(C)C[C@H](NC(=O)[C@H](Cc1ccccc1)NC(=O)/C=C/C(=O)N[C@@H](C)C(=O)NCC(=O)N[C@@H](Cc1ccccc1)C(=O)O)C(=O)N[C@H](C(=O)N[C@H](C(N)=O)C(C)C)C(C)C (HELM PEPTIDE1{[C[C@H](NC(=O)/C=C/C(=O)[*:2])C(=O)NCC(=O)N[C@@H](Cc1ccccc1)C(=O)O].F.L.V.V.[am]}$$$$V2.0)
inhibition [1]: 36% | inhibition [3]: 45%

CC(=O)NC[C@H](NC(=O)/C=C/C(=O)N[C@@H](C)C(=O)NCC(=O)N[C@@H](Cc1ccccc1)C(=O)O)C(=O)N[C@@H](CC(C)C)C(=O)N[C@H](C(=O)N[C@H](C(N)=O)C(C)C)C(C)C (HELM PEPTIDE1{[C[C@H](NC(=O)/C=C/C(=O)[*:2])C(=O)NCC(=O)N[C@@H](Cc1ccccc1)C(=O)O].[O=C([C@H](CN[*:3])N[*:1])[*:2]].L.V.V.[am]}|PEPTIDE2{[ac]}$PEPTIDE1,PEPTIDE2,2:R3-1:R2$$$V2.0)
inhibition [1]: 35% | inhibition [3]: 60%
